How the values were obtained:
[1] = test system: Saccharomyces cerevisiae; assay: Growth inhibition of UFD2-deficient Saccharomyces cerevisiae YDL190C mutant at 20 ug/disc after 24 to 48 hrs by agar diffusion assay; type: functional; conditions: read-out: DIZ
In short: (§1)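 S. cerevisiae deletion mutants or wild type grown on YPD, seeded into liquid agar medium at an optical density of 0.1. 6 mm paper discs soaked with methanolic compound solution were placed on the plates and incubated at 30 °C. Growth was checked after 1 and 2 days, and the inhibition zone diameter was recorded in mm.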

[2] = test system: Saccharomyces cerevisiae; assay: Growth inhibition of GSH2-deficient Saccharomyces cerevisiae YOL049W mutant at 20 ug/disc after 24 to 48 hrs by agar diffusion assay; type: functional; conditions: read-out: DIZ; in short: as §1
[3] = test system: Saccharomyces cerevisiae; assay: Growth inhibition of POS5-deficient Saccharomyces cerevisiae YPL188W mutant at 20 ug/disc after 24 to 48 hrs by agar diffusion assay; type: functional; conditions: read-out: DIZ; in short: as §1
[4] = test system: Saccharomyces cerevisiae; assay: Growth inhibition of PST2-deficient Saccharomyces cerevisiae YDR032C mutant at 20 ug/disc 24 to 48 hrs by agar diffusion assay; type: functional; conditions: read-out: DIZ; in short: as §1
[5] = test system: Saccharomyces cerevisiae; assay: Growth inhibition of SOD2-deficient Saccharomyces cerevisiae YHR008C mutant at 20 ug/disc 24 to 48 hrs by agar diffusion assay; type: functional; conditions: read-out: DIZ; in short: as §1
[6] = Cytotoxicity against human PHF cells after 24 hrs by MTT assay; type: cell-based
In short: (§2)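 MTT assay. Cells were seeded at 50,000 cells/mL in medium with 10% fetal calf serum and grown for two days at 37 °C, 10% CO2. Serial dilutions of compound were then added for 24 h. MTT was added (final 0.5 mg/mL) for 2 h, and the formazan was pelleted, washed, dissolved in isopropanol with 0.4% HCl and read at 590 nm. IC50 is the concentration giving 50% of untreated-control absorbance, taken from dose-response curves; mean of two parallel experiments.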

[7] = test system: A-431; assay: Cytotoxicity against human A431 cells after 24 hrs by MTT assay; type: functional, cell-based; conditions: A-431, 24 h; in short: as §2
[8] = test system: MCF7; assay: Cytotoxicity against human MCF7 cells; type: functional
[9] = test system: PC-3; assay: Cytotoxicity against human PC3 cells; type: functional
[10] = test system: TK-10; assay: Cytotoxicity against human TK10 cells; type: functional
[11] = test system: RXF 393; assay: Cytotoxicity against human RXF393 cells; type: functional
[12] = test system: CAKI-1; assay: Cytotoxicity against human Caki1 cells; type: functional
[13] = test system: ACHN; assay: Cytotoxicity against human ACHN cells; type: functional
[14] = test system: NCI/ADR-RES; assay: Cytotoxicity against human NCI/ADR-RES cells; type: functional
[15] = test system: IGROV-1; assay: Cytotoxicity against human IGROV1 cells; type: functional
[16] = test system: OVCAR-3; assay: Cytotoxicity against human OVCAR3 cells; type: functional
[17] = test system: UACC-62; assay: Cytotoxicity against human UACC62 cells; type: functional
[18] = test system: Malme-3M; assay: Cytotoxicity against human MALME-3M cells; type: functional
[19] = test system: LOX IMVI; assay: Cytotoxicity against human LOXIMVI cells; type: functional
[20] = test system: SF-539; assay: Cytotoxicity against human SF539 cells; type: functional
[21] = test system: SF-268; assay: Cytotoxicity against human SF268 cells; type: functional
[22] = test system: SW-620; assay: Cytotoxicity against human SW620 cells; type: functional
[23] = test system: HT-29; assay: Cytotoxicity against human HT-29 cells; type: functional
[24] = test system: KM12; assay: Cytotoxicity against human KM12 cells; type: functional
[25] = test system: HCT-116; assay: Cytotoxicity against human HCT116 cells; type: functional
[26] = test system: COLO 205; assay: Cytotoxicity against human COLO205 cells; type: functional
[27] = test system: NCI-H522; assay: Cytotoxicity against human NCI-H522 cells; type: functional
[28] = test system: HOP-92; assay: Cytotoxicity against human HOP92 cells; type: functional
[29] = test system: NCI-H226; assay: Cytotoxicity against human NCI-H226 cells; type: functional
[30] = test system: NCI-H23; assay: Cytotoxicity against human NCI-H23 cells; type: functional
[31] = test system: RPMI-8226; assay: Cytotoxicity against human RPMI8226 cells; type: functional
[32] = test system: HL-60; assay: Cytotoxicity against human HL60 cells; type: functional
[33] = read-out: pLC50 (the source's name) (converted)

Compound: CC1=C([Se]CC(OC(=O)[C@@H](CO)NC(=O)OC(C)(C)C)C(=O)NCCCCCC(=O)OCc2ccccc2)C(=O)c2ccccc2C1=O (stereo not given in full)
- zone of inhibition at 20 µg/disc [1]: 0 mm
- zone of inhibition at 20 µg/disc [2]: 0 mm
- zone of inhibition at 20 µg/disc [3]: 0 mm
- zone of inhibition at 20 µg/disc [4]: 15 mm
- zone of inhibition at 20 µg/disc [5]: 11 mm
- IC50 [6]: 27 µM
- IC50 [7]: 4 µM
- GI50 [8]: 1.62 µM
- LC50 [8]: 7.08 µM
- TGI ([8]; read-out: pTGI (converted)): 3.39 µM
- GI50 [9]: 1.23 µM
- LC50 [9]: 5.37 µM
- TGI ([9]; read-out: pTGI (converted)): 2.57 µM
- GI50 [10]: 2.04 µM
- LC50 [10]: 5.89 µM
- TGI ([10]; read-out: pTGI (converted)): 3.47 µM
- GI50 [11]: 2.69 µM
- LC50 [11]: 6.46 µM
- TGI ([11]; read-out: pTGI (converted)): 4.17 µM
- GI50 [12]: 1.82 µM
- LC50 [12]: 6.03 µM
- TGI ([12]; read-out: pTGI (converted)): 3.31 µM
- GI50 [13]: 1.66 µM
- LC50 [13]: 5.75 µM
- TGI ([13]; read-out: pTGI (converted)): 3.09 µM
- GI50 [14]: 2.04 µM
- TGI ([14]; read-out: pTGI (converted)): 3.89 µM
- GI50 [15]: 1.78 µM
- LC50 (concentration killing 50% of cells) [15]: 6.31 µM
- TGI ([15]; read-out: pTGI (converted)): 3.39 µM
- GI50 [16]: 1.78 µM
- LC50 [16]: 5.62 µM
- TGI ([16]; read-out: pTGI (converted)): 3.16 µM
- GI50 [17]: 1.7 µM
- LC50 [17]: 5.62 µM
- TGI ([17]; read-out: pTGI (converted)): 3.09 µM
- GI50 [18]: 2.09 µM
- LC50 [18]: 7.08 µM
- TGI ([18]; read-out: pTGI (converted)): 3.8 µM
- GI50 [19]: 1.86 µM
- LC50 [19]: 7.41 µM
- TGI ([19]; read-out: pTGI (converted)): 3.72 µM
- GI50 [20]: 1.7 µM
- LC50 [20]: 5.62 µM
- TGI ([20]; read-out: pTGI (converted)): 3.09 µM
- GI50 [21]: 1.86 µM
- LC50 [21]: 5.75 µM
- TGI ([21]; read-out: pTGI (converted)): 3.24 µM
- GI50 [22]: 1.74 µM
- LC50 [22]: 6.17 µM
- TGI ([22]; read-out: pTGI (converted)): 3.24 µM
- GI50 [23]: 2.14 µM
- LC50 [23]: 7.24 µM
- TGI ([23]; read-out: pTGI (converted)): 3.98 µM
- GI50 [24]: 1.51 µM
- LC50 [24]: 5.5 µM
- TGI ([24]; read-out: pTGI (converted)): 2.88 µM
- GI50 [25]: 1.38 µM
- LC50 [25]: 5.37 µM
- TGI ([25]; read-out: pTGI (converted)): 2.75 µM
- GI50 [26]: 1.82 µM
- CC50 [26, 33]: 6.17 µM
- TGI ([26]; read-out: pTGI (converted)): 3.31 µM
- GI50 [27]: 2 µM
- LC50 [27]: 6.03 µM
- TGI ([27]; read-out: pTGI (converted)): 3.47 µM
- GI50 [28]: 1.86 µM
- LC50 (50% lethal concentration) [28]: 5.89 µM
- TGI ([28]; read-out: pTGI (converted)): 3.31 µM
- GI50 [29]: 2.24 µM
- CC50 [29, 33]: 8.71 µM
- TGI ([29]; read-out: pTGI (converted)): 4.37 µM
- GI50 [30]: 1.82 µM
- TGI ([30]; read-out: pTGI (converted)): 4.07 µM
- GI50 [31]: 2.19 µM
- LC50 [31]: > 100 µM
- TGI ([31]; read-out: pTGI (converted)): 5.89 µM
- GI50 [32]: 2.04 µM
- LC50 [32]: > 100 µM
- TGI ([32]; read-out: pTGI (converted)): 4.79 µM

Reference: ChEMBL document CHEMBL2177069, “Novel peptidomimetic compounds containing redox active chalcogens and quinones as potential anticancer agents” (Eur J Med Chem, 2012)
